Measured values reported in publication PMC6315297 (AIDS (London, England), 2013).
Peptide text beside a SMILES is read from it.

Molecular target: HLA-A*68:02 (Homo sapiens, UniProt P04439, A269V/D140Y/D185E/E176V/E277Q/E87N/F33Y/G231S/I121R/I166T/I218V/L180W/L300P/L318F/N151K/P208A/P217A/Q86R/R138H/R169H/S129P/T345S/V36M)
Assay: HLA peptide binding assay
In short: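 Recombinant biotinylated HLA-A*68:02 heavy chain diluted to 2 nM in a mix of 30 nM β2m and peptide, folded 48 h at 18°C. Folded complexes detected by AlphaScreen with streptavidin donor beads and acceptor beads carrying the conformation-dependent anti-HLA-I antibody W6/32. Beads at final 5 μg/mL, incubated overnight at 18°C. Plates equilibrated to reader temperature 1 h before reading.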

For `CC(C)[C@H](NC(=O)[C@H](Cc1ccc(O)cc1)NC(=O)[C@H](Cc1ccccc1)NC(=O)[C@@H](NC(=O)[C@@H](N)CCC(=O)O)[C@@H](C)O)C(=O)N[C@@H](CC(=O)O)C(=O)NCC(=O)N[C@@H](C)C(=O)O` [ETFYVDGA] (H-ETFYVDGA-OH), the Kd was 2 nM.
